The values that follow come from article PMC3325328 (Journal of Medicinal Chemistry, 2012).

For test [1], the target named is T1, human TLR2 (Homo sapiens, UniProt O60603). The experiment in a line: human TLR2-specific NF-κB reporter gene assay. The test is classed as cell-based. The conditions noted are these: for absolute magnitude of TLR2-induced NF-κB activation (in words): Fig. 1. The method, boiled down: (§1)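 HEK-Blue reporter cells with NF-κB-driven secreted alkaline phosphatase (sAP) were plated at ~10⁵ cells/mL and grown to confluency. They were then stimulated for 12 h with serially diluted test compound. Extracellular sAP in the supernatant was read spectrophotometrically at 620 nm using an alkaline phosphatase-specific chromogen in the detection medium. Samples were run in quadruplicate, with means and standard deviations shown.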
T1 sequence (O60603 21-784): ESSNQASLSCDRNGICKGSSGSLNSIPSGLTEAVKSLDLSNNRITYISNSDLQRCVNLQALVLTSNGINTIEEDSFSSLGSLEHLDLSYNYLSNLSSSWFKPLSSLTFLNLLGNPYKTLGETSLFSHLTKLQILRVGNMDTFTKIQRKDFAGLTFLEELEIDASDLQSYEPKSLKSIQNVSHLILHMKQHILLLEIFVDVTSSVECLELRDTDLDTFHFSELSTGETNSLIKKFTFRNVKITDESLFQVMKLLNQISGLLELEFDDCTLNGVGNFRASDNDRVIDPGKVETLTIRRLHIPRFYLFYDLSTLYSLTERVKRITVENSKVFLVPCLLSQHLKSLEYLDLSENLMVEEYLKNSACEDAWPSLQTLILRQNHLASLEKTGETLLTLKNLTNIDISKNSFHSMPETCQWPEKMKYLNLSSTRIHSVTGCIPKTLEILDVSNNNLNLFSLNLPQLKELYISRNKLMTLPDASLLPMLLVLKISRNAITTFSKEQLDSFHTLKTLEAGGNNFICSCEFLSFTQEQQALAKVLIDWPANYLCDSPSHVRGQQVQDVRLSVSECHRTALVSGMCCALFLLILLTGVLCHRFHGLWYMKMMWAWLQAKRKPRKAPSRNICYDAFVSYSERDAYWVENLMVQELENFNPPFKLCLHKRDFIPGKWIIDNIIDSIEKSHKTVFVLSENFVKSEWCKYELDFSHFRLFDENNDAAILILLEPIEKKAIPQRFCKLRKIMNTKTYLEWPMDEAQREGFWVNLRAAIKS

A further test deals with murine TLR2 (Mus musculus, UniProt Q9QUN7). The experiment in a line: murine TLR2-specific NF-κB reporter gene assay. The note with it: for mTLR2-agonistic activity (in words): murine TLR2 reporter gene assay. The test is classed as cell-based. In short, it runs like this: as §1
Chain of murine TLR2 (Q9QUN7 25-784): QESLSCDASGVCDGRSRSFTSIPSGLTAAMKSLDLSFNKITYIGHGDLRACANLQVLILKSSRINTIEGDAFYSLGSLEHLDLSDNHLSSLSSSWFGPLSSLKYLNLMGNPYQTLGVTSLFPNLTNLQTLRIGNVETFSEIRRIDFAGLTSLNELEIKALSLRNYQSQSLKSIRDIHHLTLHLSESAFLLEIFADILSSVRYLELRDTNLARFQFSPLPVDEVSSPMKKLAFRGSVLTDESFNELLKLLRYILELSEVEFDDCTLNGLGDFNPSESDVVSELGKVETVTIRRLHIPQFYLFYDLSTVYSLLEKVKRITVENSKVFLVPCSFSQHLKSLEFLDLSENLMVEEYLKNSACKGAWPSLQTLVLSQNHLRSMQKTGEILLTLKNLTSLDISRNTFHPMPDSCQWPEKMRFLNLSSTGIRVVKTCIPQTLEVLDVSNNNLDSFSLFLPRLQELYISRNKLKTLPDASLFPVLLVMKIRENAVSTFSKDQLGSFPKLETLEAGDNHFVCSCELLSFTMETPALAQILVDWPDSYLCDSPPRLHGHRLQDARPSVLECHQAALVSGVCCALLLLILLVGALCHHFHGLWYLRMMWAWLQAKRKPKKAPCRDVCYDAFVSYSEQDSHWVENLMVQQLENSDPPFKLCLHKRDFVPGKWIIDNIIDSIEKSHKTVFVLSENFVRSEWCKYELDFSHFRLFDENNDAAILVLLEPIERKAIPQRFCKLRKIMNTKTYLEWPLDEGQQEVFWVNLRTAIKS
On the technique in general: In a reporter assay the amount or activity of a reporter protein is the signal.

For test [2], the target named is T1, human TLR2. The note with it: cited from earlier work.

Regarding `CCCCCCCCCCCCCCNCC(=O)OCCSC[C@H](N)C(=O)N[C@@H](CO)C(=O)OC` [Compound 10b, (S)-methyl 2-((R)-2-amino-3-((2-(2-(tetradecylamino)acetoxy)ethyl)thio)propanamido)-3-hydroxypropanoate], the “hTLR2-agonistic activity (in words)” value on human TLR2 [1] was “completely inactive”.
`CCCCCCCCCCCCCCCC(=O)OCCSC[C@H](N)C(=O)N[C@@H](CO)C(=O)OC` [Compound 6d]: the “specificity for human versus murine TLR2 (in words)” value at murine TLR2 (human and murine TLR2 reporter gene assays) is “exquisite specificity in activating human TLR2 (hTLR2), but not murine TLR2 (mTLR2)”. Also, at murine TLR2, the “mTLR2-agonistic activity (in words)” value was “entirely inactive”.
With `CCCCCCCCCCCCCCCCCC(=O)OCCSC[C@H](N)C(=O)N[C@@H](CO)C(=O)OC` [Compound 6e, 2-(((R)-2-amino-3-(((S)-3-hydroxy-1-methoxy-1-oxopropan-2-yl)amino)-3-oxopropyl)thio)ethyl stearate], the “mTLR2-agonistic activity (in words)” value at murine TLR2 was “entirely inactive”.
For `CCCCCCCCCCCCCCCC(=O)OCCSC[C@H](N)C(=O)N[C@@H](COC(C)=O)C(=O)OC` [Compound 14a, 2-(((R)-3-(((S)-3-acetoxy-1-methoxy-1-oxopropan-2-yl)amino)-2-amino-3-oxopropyl)thio)ethyl palmitate], at human TLR2 [1], the “hTLR2-agonistic activity (in words)” value is given as “virtually indistinguishable from that of 6d”.
Take `CCCCCCCCCCCCCCCC(=O)OCCSC[C@H](NC(C)=O)C(=O)N[C@@H](CO)C(=O)OC` [Compound 11d, 2-(((R)-2-acetamido-3-(((S)-3-hydroxy-1-methoxy-1-oxopropan-2-yl)amino)-3-oxopropyl)thio)ethyl palmitate]: the “absolute magnitude of TLR2-induced NF-κB activation (in words)” value on human TLR2 [1] was “far greater”.
As to `CCCCCCCCCCCCCCCC(=O)OCCSC[C@H](NC(=O)C(F)(F)F)C(=O)N[C@@H](CO)C(=O)OC` [Compound 11h, 2-(((R)-3-(((S)-3-hydroxy-1-methoxy-1-oxopropan-2-yl)amino)-3-oxo-2-(2,2,2-trifluoroacetamido)propyl)thio)ethyl palmitate], the “absolute magnitude of TLR2-induced NF-κB activation (in words)” value on human TLR2 [1] is given as “low magnitude of NF-κB activation”.
On to `COC(=O)[C@H](CO)NC(=O)[C@@H](N)CSCCOC(=O)c1cccc(-c2ccccc2)c1` [Compound 6g, 2-(((R)-2-amino-3-(((S)-3-hydroxy-1-methoxy-1-oxopropan-2-yl)amino)-3-oxopropyl)thio)ethyl [1,1'-biphenyl]-3-carboxylate], for which, on human TLR2 [1], the “hTLR2-agonistic activity (in words)” value is reported as “complete absence of activity”.
On to `CCCCCCCCCCCCCCCC(=O)OCCCSC[C@H](N)C(=O)N[C@@H](CO)C(=O)OC` [Compound 15, 3-((R)-2-amino-3-((S)-3-hydroxy-1-methoxy-1-oxopropan-2-ylamino)-3-oxopropylthio)propyl palmitate], for which, at human TLR2 [2], the “TLR2-agonistic activity (in words), previously identified” value was “inactive”.
In the case of `CCCCCCCCCCCCCCCC(=O)OCCCSC[C@H](NC(C)=O)C(=O)N[C@@H](CO)C(=O)OC` [Compound 16, 3-(((R)-2-acetamido-3-(((S)-3-hydroxy-1-methoxy-1-oxopropan-2-yl)amino)-3-oxopropyl)thio)propyl palmitate], at human TLR2 [1], the “hTLR2-agonistic activity (in words)” value is “active, albeit much weaker in potency than 11d”.
The same measure, in the same setting: the entry for `CCCCCCCCCCCCCCCC(=O)N[C@@H](CSCCOC(=O)CCCCCCCCCCCCCCC)C(=O)N[C@@H](CO)C(=O)OC` [Compound 11g, 2-(((R)-3-(((S)-3-hydroxy-1-methoxy-1-oxopropan-2-yl)amino)-3-oxo-2-palmitamidopropyl)thio)ethyl palmitate] is “complete loss of activity”; for `CCCCCCCCCCCCCCN(CCCCCCCCCCCCCC)CC(=O)OCCSC[C@H](N)C(=O)N[C@@H](CO)C(=O)OC` [Compound 10a, (S)-methyl 2-((R)-2-amino-3-((2-(2-(ditetradecylamino)acetoxy)ethyl)thio)propanamido)-3-hydroxypropanoate] it is “completely inactive”.
On the same count and under the same terms, the entry for `COC(=O)[C@H](CO)NC(=O)[C@@H](N)CSCCOC(=O)c1ccc(-c2ccccc2)cc1` [Compound 6f, 2-(((R)-2-amino-3-(((S)-3-hydroxy-1-methoxy-1-oxopropan-2-yl)amino)-3-oxopropyl)thio)ethyl [1,1'-biphenyl]-4-carboxylate] is “complete absence of activity”.
